Experimental data as given in ChEMBL document CHEMBL1130202, “Biologically active heteroarotinoids exhibiting anticancer activity and decreased toxicity” (J Med Chem, 1997).
Calls of active or inactive are those of the source. No cut-off for these calls is given here.

How the values were obtained:
Mus musculus [1] = species: Mus musculus; test: Mortality rate in mice in mid dose 2; assay type: functional
Method in brief: (§1)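 Male B6D2F1 mice given compound daily by gavage in corn oil at the stated dose levels, with corn oil vehicle controls. Deaths counted as animals found dead or sacrificed moribund, with day(s) of death recorded. Heteroarotinoid groups ran to day 65 and low-dose reference groups to day 25.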

Mus musculus [2] = species: Mus musculus; test: Mortality rate in mice in mid dose 1; assay type: functional; method in brief: as §1
Mus musculus [3] = species: Mus musculus; test: Alopecia in mice observed at mid dose 2 with Hypervitaminosis; 3/16; assay type: functional, organism-based
Mus musculus [4] = species: Mus musculus; test: Skin scaling in mice at mid dose 1 with Hypervitaminosis; 0/16; assay type: functional, organism-based
Mus musculus [5] = species: Mus musculus; test: Enlarged lymph in gross pathological observations in mice with hypervitaminosis A at mid dose 2 with gross observations/total number of mice in group; 2/16; assay type: functional, organism-based
Mus musculus [6] = species: Mus musculus; test: Skin scaling in mice at high dose with Hypervitaminosis; 0/16; assay type: functional, organism-based
Mus musculus [7] = species: Mus musculus; test: Enlarged spleen in Gross pathological observations in mice with hypervitaminosis A at mid dose 1 with gross observations/total number of mice in group; 0/16; assay type: functional, organism-based
Mus musculus [8] = test: Alopecia observed at 0.01 mg/kg/day dose in mice with hypervitaminosis; 6/8; assay type: functional, organism-based
Mus musculus [9] = test: Effect of compound on Spleen to body weight ratios in mice at 0.05 mg/kg/day dose; measured on day 25
Mus musculus [10] = test: Skin scaling at 0.05 mg/kg/day in mice with hypervitaminosis; 8/8; assay type: functional, organism-based
Mus musculus [11] = test: Effect of compound on Spleen to body weight ratios in mice at 0.2 mg/kg/day dose on day 65; dead by day 65; assay type: functional, organism-based
Method in brief: (§2)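 Male B6D2F1 mice dosed daily by gavage with compound in corn oil; vehicle 1 (corn oil) controls run to termination on day 65. Low, mid 1, mid 2 and high dose groups, with dosage increases partway through the study. Organ-to-body weight ratios (×1000) taken at necropsy on day 65, reported as mean ± SD for 4 to 8 animals and as % difference from vehicle.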

Mus musculus [12] = test: Average number of fractures per mouse at 0.1 mg/kg/day
Mus musculus [13] = test: Enlarged spleen in Gross pathological observations with hypervitaminosis A in mice at 0.4 mg/kg/day dose with gross observations/total number of animals in group; 0/16; assay type: functional, organism-based
Mus musculus [14] = test: Approximate day to determine 10% weight loss in mice at 0.01 mg/kg/day; assay type: functional
Method in brief: (§3)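 Male B6D2F1 mice dosed daily by gavage in corn oil; body weights followed to termination (day 65, or day 25 for TTNPB 0.01/0.05 mg/kg/day groups) and compared with the matching vehicle group. Value is approximate day of onset of 10% body weight reduction versus vehicle.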

[15] = Mortality rate in mice at 0.01 mg/kg/day; assay type: ADME, organism-based; settings: mouse, in vivo; method in brief: as §1
Mus musculus [16] = test: Fracture incidents in mouse at 0.2 mg/kg/day; 3/8
Mus musculus [17] = test: Approximate day to determine 10% weight loss in mice at 0.05 mg/kg/day; assay type: functional; method in brief: as §3
Mus musculus [18] = test: Calculated 30-day maximally tolerated dose based on 10% weight loss in mice at 0.01 mg/kg/day; assay type: functional
Mus musculus [19] = test: Total dose of 10% weight loss in mice at 0.01 mg/kg/day; assay type: functional
Mus musculus [20] = test: Enlarged lymph in gross pathological observations with hypervitaminosis A in mice at 0.05 mg/kg/day dose with gross observations/total number of animals in group; 8/8; assay type: functional, organism-based
Mus musculus [21] = test: Average number of fractures per mouse at 0.8 mg/kg/day
Mus musculus [22] = test: Skin scaling at 0.4 mg/kg/day in mice with hypervitaminosis; 15/16; assay type: functional, organism-based
Mus musculus [23] = test: Effect of compound on right testicle to body weight ratios in mice at 0.01 mg/kg/day dose on day 25; assay type: functional, organism-based
Mus musculus [24] = test: Avoiding pressure on limbs at 0.2 mg/kg/day dose in mice with hypervitaminosis; 0/16; assay type: functional, organism-based; settings: Limb
Mus musculus [25] = test: Fracture incidents in mouse at 0.1 mg/kg/day
Mus musculus [26] = test: Skin scaling at 0.01 mg/kg/day in mice with hypervitaminosis; 4/8; assay type: functional, organism-based
Mus musculus [27] = test: Skin scaling at 0.2 mg/kg/day in mice with hypervitaminosis; 14/16; assay type: functional, organism-based
Mus musculus [28] = test: Effect of compound on Spleen to body weight ratios in mice at 0.01 mg/kg/day dose; all the animals died by day 65; assay type: functional, organism-based
Mus musculus [29] = test: Effect of compound on adrenal to body weight ratios in mice at 0.8 mg/kg/day dose; all the animals died by day 65; assay type: functional, organism-based
Mus musculus [30] = test: Effect of compound on adrenal to body weight ratios in mice at 0.01 mg/kg/day dose; measured on day 25
Mus musculus [31] = test: Enlarged spleen in Gross pathological observations with hypervitaminosis A in mice at 0.1 mg/kg/day dose with gross observations/total number of animals in group; 4/16; assay type: functional, organism-based
Mus musculus [32] = test: Effect of compound on right testicle to body weight ratios in mice at 0.4 mg/kg/day dose on day 65; dead on day 65; assay type: functional, organism-based
Mus musculus [33] = test: Effect of compound on Spleen to body weight ratios in mice at 0.4 mg/kg/day dose on day 65; dead by day 65; assay type: functional, organism-based; method in brief: as §2
Mus musculus [34] = species: Mus musculus; test: Effect of compound on Spleen to body weight ratios in mice at high dose on day 65; all the animals died by day 65; assay type: functional, organism-based; method in brief: as §2
Mus musculus [35] = species: Mus musculus; test: Effect of compound on white blood cells levels in mice at low dose on day 65; assay type: functional
Method in brief: (§4)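 Male B6D2F1 mice were gavaged daily with compound in corn oil at low, mid 1, mid 2 or high dose. Serum triglycerides and circulating white blood cells were measured on the stated day (8, 29, 36, 65). Values are group mean ± SD expressed as % relative to corn-oil vehicle, with significance at p ≤ 0.05.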

Mus musculus [36] = species: Mus musculus; test: Enlarged spleen in Gross pathological observations in mice with hypervitaminosis A at mid dose 1 with gross observations/total number of mice in group; 5/16; assay type: functional, organism-based
Mus musculus [37] = species: Mus musculus; test: Enlarged lymph in gross pathological observations in mice with hypervitaminosis A at low dose with gross observations/total number of mice in group; 6/16; assay type: functional, organism-based
Mus musculus [38] = species: Mus musculus; test: Effect of compound on white blood cells levels in mice at mid dose 2 on day 8; assay type: functional; method in brief: as §4
Mus musculus [39] = species: Mus musculus; test: Effect of compound on thymus to body weight ratios in mice at high dose on day 65; all the animals died by day 65; assay type: functional, organism-based
Method in brief: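 Male B6D2F1 mice were dosed daily by gavage in corn oil, with TTNPB given at 0.1–0.8 or 0.01/0.05 mg/kg/day. Thymus-to-body weight ratio (×1000) was taken at necropsy on day 65 against vehicle 1, or on day 25 for the 0.01/0.05 groups against vehicle 2. Mean ± SD of 4–8 animals, reported as % difference from vehicle.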

Mus musculus [40] = species: Mus musculus; test: Effect of compound on serum Alkaline phosphatase levels in mice at mid dose 1 on day 36; assay type: functional
Method in brief: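 Male B6D2F1 mice dosed daily by oral gavage in corn oil at low, mid 1, mid 2 or high dose. Blood sampled on set days (8, 29, 36, 65) for clinical chemistry, serum alkaline phosphatase and triglycerides. Group mean ± SD reported as % relative to vehicle 1; significance p < 0.05 versus corn oil vehicle.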

CC(/C=C/C=C(\C)c1ccc2c(c1)C(C)(C)CCO2)=C\C(=O)O
Mortality (Mus musculus [1]): 0 day of death | Mortality (Mus musculus [2]): 0 day of death | Activity (Mus musculus [3]): inactive | Activity (Mus musculus [4]): inactive

CC(/C=C/C=C(\C)c1ccc2c(c1)C(C)(C)CCS2)=C\C(=O)O
Activity (Mus musculus [5]): inactive | Activity (Mus musculus [6]): inactive | Activity (Mus musculus [7]): inactive

C/C(=C\c1ccc(C(=O)O)cc1)c1ccc2c(c1)C(C)(C)CCC2(C)C
Activity (Mus musculus [8]): Active | Activity (Mus musculus [9]): Toxic | Activity (Mus musculus [10]): Active | Activity (Mus musculus [11]): Toxic | Activity (Mus musculus [12]): 2 | Activity (Mus musculus [13]): inactive | Activity (Mus musculus [14]): >25 | Mortality [15]: 0 day of death | Activity (Mus musculus [16]): Weak activity | Activity (Mus musculus [17]): 8 | Max tolerated dose (Mus musculus [18]): >0.008 mg/kg | Dose (Mus musculus [19]): >0.25 mg/kg | Activity (Mus musculus [20]): Active | Activity (Mus musculus [21]): 0 | Activity (Mus musculus [22]): Active | Activity (Mus musculus [23]): Toxic | Activity (Mus musculus [24]): inactive | Activity (Mus musculus [25]): 5.7 | Activity (Mus musculus [26]): Weak activity | Activity (Mus musculus [27]): Active | Activity (Mus musculus [28]): Toxic | Activity (Mus musculus [29]): Toxic | Activity (Mus musculus [30]): Toxic | Activity (Mus musculus [31]): Weak activity | Activity (Mus musculus [32]): Toxic | Activity (Mus musculus [33]): Toxic

C/C(=C\c1ccc(C(=O)O)cc1)c1ccc2c(c1)C(C)(C)CCO2
Activity (Mus musculus [34]): Toxic | Activity (Mus musculus [35]): 4.27 | Activity (Mus musculus [36]): Weak activity | Activity (Mus musculus [37]): Weak activity | Activity (Mus musculus [38]): 5.26 | Activity (Mus musculus [39]): Toxic | Activity (Mus musculus [40]): 81.5
